Results from ChEMBL document CHEMBL1121913, “Inactivation of liver alcohol dehydrogenases and inhibition of ethanol metabolism by ambivalent active-site-directed reagents” (J Med Chem, 1981).

Tests used:
[1] = biological target: T1, Alcohol dehydrogenase (Equus caballus) (UniProt P00327+P00328); assay: The compound was tested for the ability to inactivate horse liver alcohol dehydrogenase in the presence of 1 mM NAD+k
[2] = The compound was tested for the ability to inactivate rat liver alcohol dehydrogenase in the presence of 1 mM NAD+K
Outline: (§1)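 Rat liver enzyme purified 15-fold ((NH₄)₂SO₄ 35–75%, DEAE-cellulose). Inactivation with 0.2 mM reagent, 0.1 M pyrophosphate buffer pH 8, 25 °C, enzyme near 0.2 mg/mL; NAD⁺ preincubated 1 min with enzyme before reagent addition. Apparent second-order constants computed on assumption of first-order dependence on reagent.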

[3] = The compound was tested for the ability to inactivate mouse liver alcohol dehydrogenase in the absence of NAD+K
Outline: (§2)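 Mouse liver ADH, fourfold purified ((NH₄)₂SO₄ 45–65% cut, DEAE-cellulose), incubated at about 0.2 mg/mL with 0.2 mM reagent in 0.1 M Na₂P₂O₇ pH 8, 25 °C; coenzyme, when present, added 1 min before inactivator. Apparent second-order rate constant derived assuming reaction first order in reagent.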

[4] = biological target: T2, Alcohol dehydrogenase (Homo sapiens) (UniProt P07327+P08319+P00325+P00326+P40394+P11766+P28332); assay: The compound was tested for the ability to inactivate human liver alcohol dehydrogenase in the presence of 1 mM NAD+k
Outline: (§3)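 Human liver ADH, purified on carboxymethyl- and DEAE-cellulose plus (NH₄)₂SO₄ (60%) with 5% ethanol throughout, ethanol dialysed out. Inactivation at 25 °C in 0.1 M Na₂P₂O₇, pH 8, enzyme about 0.2 mg/mL, 0.2 mM reagent; NAD⁺ added 1 min before reagent where used. Apparent second-order constant calculated assuming first order in reagent.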

[5] = biological target: T1, Alcohol dehydrogenase (Equus caballus); assay: The compound was tested for the ability to inactivate horse liver alcohol dehydrogenase in the absence of NAD+k
[6] = biological target: T2, Alcohol dehydrogenase (Homo sapiens); assay: (§4) The compound was tested for the ability to inactivate human liver alcohol dehydrogenase in the absence of NAD+K; outline: as §3
[7] = The compound was tested for the ability to inactivate rat liver alcohol dehydrogenase in the absence of NAD+K; outline: as §1
[8] = system: Mus musculus; assay: Percent inhibition of recovery of rotarod performance in mice at dose 0.13 mmol/kg; format: functional
Outline: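 Mice trained to hang on a 2-cm rod rotating at 7 rpm, two 15-min periods. Reagent given ip 22 h before ethanol 3 g/kg; five mice per dose, five vehicle controls. Impairment = 100(15 − minutes on rod)/15, probit-transformed; t1/2 for regaining 50% performance by regression. Inhibition = [t1/2(treated) − t1/2(control)]/t1/2(treated).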

[9] = (§5) Percent inhibition of Alcohol dehydrogenase activity in mice liver at dose 0.13 mmol/kg; format: tissue-based
Outline: (§6)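 Fed male Swiss-Webster mice (20–25 g), four or five per group; compound suspended in sterile 0.9% saline, single i.p. dose 22–24 h before i.p. ethanol 3 g/kg (40% w/v in saline). Tail-vein blood ethanol by GC (1-propanol internal standard); elimination rate = β slope × dose/extrapolated zero-time level. Liver ADH afterwards: homogenate activity with ethanol/NAD⁺ minus 10 mM pyrazole control, per mg protein.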

[10] = system: Mus musculus; assay: (§7) Percent inhibition of rate of ethanol metabolism in mice at dose 0.13 mmol/kg; format: functional; outline: as §6
[11] = biological target: T2, Alcohol dehydrogenase (Homo sapiens); assay: as §4; remark: listed apart in the source
Outline: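 Human liver ADH purified by CM- and DEAE-cellulose chromatography and (NH₄)₂SO₄ precipitation, with 5% ethanol removed by dialysis. Enzyme about 0.2 mg/mL with 0.2 mM reagent in 0.1 M Na₂P₂O₇, pH 8, 25 °C, no coenzyme. Apparent second-order rate constant assumes first order in reagent.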

[12] = Toxic effect in rats; format: toxicity, organism-based; settings: rat, in vivo
Outline: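 Male Sprague-Dawley rats (160–200 g), two per dose; single i.p. dose of compound suspended in sterile 0.9% saline. Acute lethality scored over 24 h after dosing.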

[13] = The compound was tested for the ability to inactivate mouse liver alcohol dehydrogenase in the presence of 1 mM NAD+K; Slow inactivation
[14] = (§8) Percent inhibition of Alcohol dehydrogenase activity in rat liver at dose 0.13 mmol/kg; format: tissue-based
Outline: as §6, with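 “Male Sprague-Dawley rats (160–200” for “Fed male Swiss-Webster mice (20–25”, “two” for “four or five”, “experiment;” for “group;”, “2” for “3”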

[15] = Toxic effect in mice; format: toxicity, organism-based; settings: mouse, in vivo
Outline: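 Male Swiss-Webster mice (20–25 g); single i.p. dose of compound suspended in sterile 0.9% saline. Acute lethality scored over 24 h; LD₅₀ with limits at p ≤ 0.05 from three doses on 15 mice.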

[16] = system: Rattus norvegicus; assay: (§9) Percent inhibition of rate of ethanol metabolism in rats at dose 0.13 mmol/kg; format: functional
Outline: as §6, with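 “Male Sprague-Dawley rats (160–200” for “Fed male Swiss-Webster mice (20–25”, “two” for “four or five”, “experiment;” for “group;”, “2” for “3”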

[17] = system: Rattus norvegicus; assay: as §9; format: functional; remark: listed apart in the source
Outline: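 Rats (male Sprague-Dawley, fed) pretreated ip with reagent suspended in saline 22–24 h before ethanol 2 g/kg ip. Serial 5 µL tail-vein samples, Ba(OH)₂/ZnSO₄ deproteinization with 1-propanol internal standard, GC-FID. Metabolic rate = blood-ethanol decline slope × ratio of dose to extrapolated zero-time blood level. Two rats per experiment.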

[18] = biological target: T1, Alcohol dehydrogenase (Equus caballus); assay: (§10) The compound was tested for the ability to inactivate horse liver alcohol dehydrogenase in the presence of 0.2 mM NAD+K
[19] = biological target: T1, Alcohol dehydrogenase (Equus caballus); assay: The compound was tested for the ability to inactivate horse liver alcohol dehydrogenase in the presence of 0.2 mM NAD+(K
[20] = system: Alcohol dehydrogenase (Homo sapiens); assay: The compound was tested for the ability to inactivate human liver alcohol dehydrogenase in the presence of 0.2 mM NADH(K
[21] = biological target: T2, Alcohol dehydrogenase (Homo sapiens); assay: The compound was tested for the ability to inactivate human liver alcohol dehydrogenase in the presence of 1 mM NAD+(K; outline: as §3
[22] = biological target: T2, Alcohol dehydrogenase (Homo sapiens); assay: The compound was tested for the ability to inactivate human liver alcohol dehydrogenase in the absence of NAD+(K; outline: as §3
[23] = system: Alcohol dehydrogenase (Equus caballus); assay: The compound was tested for the ability to inactivate horse liver alcohol dehydrogenase in the presence of 0.2 mM NAD+K
[24] = The compound was tested for the ability to inactivate mouse liver alcohol dehydrogenase in the presence of 1 mM NAD+K; outline: as §2
[25] = The compound was tested for the ability to inactivate rat liver alcohol dehydrogenase in the presence of NAD+K; outline: as §1
[26] = as §8; format: tissue-based; remark: listed apart in the source
Outline: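 Fed male Sprague-Dawley rats (160–200 g) received a single ip saline-suspended reagent dose, then ethanol 2 g/kg ip (40% w/v in saline) 22–24 h afterwards. Liver excised when blood ethanol neared zero, homogenized on ice, centrifuged. Activity = initial rate with ethanol and NAD⁺ minus rate in control assay containing 10 mM pyrazole, expressed per mg protein. Two rats per experiment.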

[27] = as §10
[28] = biological target: T1, Alcohol dehydrogenase (Equus caballus); assay: The compound was tested for the ability to inactivate horse liver alcohol dehydrogenase in the absence of NAD+(K
[29] = biological target: T2, Alcohol dehydrogenase (Homo sapiens); assay: The compound was tested for the ability to inactivate human liver alcohol dehydrogenase in the presence of 1 mM NAD+K; outline: as §3
[30] = biological target: T1, Alcohol dehydrogenase (Equus caballus); assay: The compound was tested for the ability to inactivate horse liver alcohol dehydrogenase in the presence of 1 mM NAD+(K
[31] = as §5; format: tissue-based; remark: listed apart in the source
Outline: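 Male Swiss-Webster mice (20–25 g), fed, given one ip dose of reagent suspended in sterile 0.9% saline, then ethanol 3 g/kg ip (40% w/v in saline) 22–24 h later. Liver removed once blood ethanol approached zero, chilled, homogenized, clarified by centrifugation. ADH activity taken as initial-velocity difference, ethanol/NAD⁺ assay minus same assay with 10 mM pyrazole, per mg protein. Four or five mice per group.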

[32] = system: Mus musculus; assay: as §7; format: functional; remark: listed apart in the source
Outline: (§11)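 Mice (male Swiss-Webster, fed) dosed ip with reagent in saline 22–24 h before ethanol 3 g/kg ip. Tail-vein blood (5 µL) deproteinized with Ba(OH)₂/ZnSO₄, 1-propanol internal standard, analyzed by GC with flame-ionization detection. Elimination slope fitted excluding absorption (1–2 h), multiplied by r (dose / theoretical zero-time blood level) to give metabolic rate. Four or five mice per group.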

[33] = biological target: T1, Alcohol dehydrogenase (Equus caballus); assay: The compound was tested for the ability to inactivate horse liver alcohol dehydrogenase in the presence of 1 mM NAD+K
[34] = as §7; settings: in the assay text read “0.48 mmol/kg” for “0.13 mmol/kg”; outline: as §11

Row | Compound | Rate constant [1] [M⁻¹ min⁻¹] | Rate constant [2] [M⁻¹ min⁻¹] | Rate constant [3] [M⁻¹ min⁻¹] | Rate constant [4] [M⁻¹ min⁻¹] | Rate constant [5] [M⁻¹ min⁻¹] | Rate constant [6] [M⁻¹ min⁻¹] | Rate constant [7] [M⁻¹ min⁻¹] | inhibition in vivo at 130 µmol/kg [8] [%] | LD50 [12] [µmol/kg] | LD50 [15] [µmol/kg] | inhibition in vivo at 130 µmol/kg [17] [%] | Rate constant [18] [M⁻¹ min⁻¹] | also measured
1 | O=C(O)CCCCCCCCCCNC(=O)CBr | 3 | 4 | 8.8 | 1400 | 43 | 230 | 9.1 |  |  |  |  |  | 
2 | O=C(O)CCCCCCCCCCCNC(=O)CBr | 3.2 | 1 | 43 | 320 | 120 | 140 | 19 |  |  |  |  |  | 
3 | NC(=O)CBr | 0.01 |  | 8.8 | 2.9 | 1.6 |  | 5.3 | 28 | 270 | 270 |  |  | inhibition [9]: 27%; inhibition in vivo at 130 µmol/kg [10]: 18%; Rate constant [11]: 2.9 M⁻¹ min⁻¹; Rate constant [13]: Slow inactivation; inhibition [14]: 0%; inhibition in vivo at 130 µmol/kg [16]: 11%
4 | O=C(O)CCCc1ccc(NC(=O)CBr)cc1 | 120 | 32 | 38 |  | 100 |  |  |  |  |  | 24 | 15 | Rate constant [19]: 15 M⁻¹ min⁻¹; Rate constant [20]: 5.1 M⁻¹ min⁻¹; Rate constant [21]: 140 M⁻¹ min⁻¹; Rate constant [22]: 11 M⁻¹ min⁻¹; Rate constant [23]: 15 M⁻¹ min⁻¹; Rate constant [24]: 14 M⁻¹ min⁻¹; Rate constant [25]: 32 M⁻¹ min⁻¹; inhibition [26]: 27%
5 | NC(=O)CCCc1ccc(NC(=O)CBr)cc1 |  | 70 | 36 |  |  | 5.4 | 35 | 58 | 130 | 210 | 26 | 160 | Rate constant [27]: 160 M⁻¹ min⁻¹; Rate constant [28]: 40 M⁻¹ min⁻¹; Rate constant [29]: 320 M⁻¹ min⁻¹; Rate constant [30]: 190 M⁻¹ min⁻¹; Rate constant [24]: 60 M⁻¹ min⁻¹; inhibition [31]: 21%; inhibition [14]: 21%; inhibition in vivo at 130 µmol/kg [32]: 20%
6 | CS(=O)(=O)OCC(=O)Nc1ccc(CCCC(N)=O)cc1 |  |  |  |  |  |  |  | 70 | > 480 | > 480 | 15 | 13 | Rate constant [33]: 24 M⁻¹ min⁻¹; inhibition [31]: 38%; inhibition [26]: 35%; inhibition [34]: 43%
7 | O=C(O)CBr | 0.09 | 0.8 | 9.8 |  | 8.3 | 0.8 | 13 |  |  |  |  |  | 
